Results on four compounds are retold here after ChEMBL document CHEMBL3124897, “A dynamic G-quadruplex region regulates the HIV-1 long terminal repeat promoter” (J Med Chem, 2013).

The structures appear in SMILES notation. The source made the active and inactive calls. The rule behind the calls is not given here.

The subject of data set [1] is Human immunodeficiency virus 1. Put plainly: Binding affinity to HIV 1 HXB2 G-quadruplex FL-LTR DNA assessed as blocking sites at G-tracts (4 to 2) after 20 mins by Taq polymerase stop assay. An outline of the steps:
(§1)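 Primer was 5'-32P-labelled (72 nM) and annealed to full-length LTR template (36 nM) in 10 mM lithium cacodylate, pH 7.4. Template was incubated with ligand plus 100 mM KCl for 20 min at room temperature. Extension used Taq Gold polymerase (2 U) at 47°C for 30 min. Reactions were stopped by EtOH precipitation, run on a 12% denaturing gel and read by phosphorimaging as stop sites at G-tracts.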

In data set [2] the test system is Human immunodeficiency virus 1. Briefly: Binding affinity to HIV 1 HXB2 G-quadruplex FL-LTR DNA assessed as blocking at G-tracts (6 and 5) after 20 mins by Taq polymerase stop assay. Put shortly: as §1
Data set [3] concerns Human immunodeficiency virus 1. Briefly: Binding affinity to HIV 1 HXB2 G-quadruplex LTR-2 DNA assessed as change in melting temperature at 16 uM after 24 hrs by circular dichroism spectropolarimeter analysis in the presence of K+. An outline of the steps: (§2)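 Oligonucleotides at 4 µM final in 10 mM lithium cacodylate, pH 7.4, with or without 100 mM KCl. Annealed at 95 °C for 5 min, slowly cooled, measured after 24 h. Ligand added after annealing at 16 µM final. CD melting from 20–95 °C, 1 min equilibration per step. Tm taken from a van't Hoff two-state fit.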
(In general: CD spectra are sensitive to the conformation of chiral molecules.)

The test system of data set [4] is Human immunodeficiency virus 1. Briefly: Binding affinity to HIV 1 HXB2 G-quadruplex LTR-2 DNA assessed as change in melting temperature at 16 uM after 24 hrs by circular dichroism spectropolarimeter analysis in the absence of K+. Put shortly: as §2
Data set [5] relates to Human immunodeficiency virus. Briefly: Binding affinity to HIV 1 HXB2 G-quadruplex LTR-4 DNA assessed as change in melting temperature at 16 uM after 24 hrs by circular dichroism spectropolarimeter analysis in the presence of K+. Put shortly:
as §2

Data set [6] concerns Human immunodeficiency virus 1. Put plainly: Binding affinity to HIV 1 HXB2 G-quadruplex LTR-3 DNA assessed as change in melting temperature at 16 uM after 24 hrs by circular dichroism spectropolarimeter analysis in the presence of K+. Put shortly:
as §2

Data set [7] has as its system Human immunodeficiency virus 1. Put plainly: Binding affinity to HIV 1 HXB2 G-quadruplex LTR-3 DNA assessed as change in melting temperature at 16 uM after 24 hrs by circular dichroism spectropolarimeter analysis in the absence of K+. Put shortly:
as §2

In data set [8] the test system is Human immunodeficiency virus 1. Put plainly: Binding affinity to HIV 1 HXB2 G-quadruplex LTR-FL DNA assessed as change in melting temperature at 16 uM after 24 hrs by circular dichroism spectropolarimeter analysis in the presence of K+. An outline of the steps: as §2
In data set [9] the test system is Human immunodeficiency virus 1. Put plainly: Antiviral activity against wild type HIV 1 NL4-3 infected in human TZM-bl cells assessed as inhibition of viral replication at 3 to 6 uM after 48 hrs by luciferase reporter gene assay. It counts as functional, organism-based. Put shortly:
(§3)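 TZM-bl cells (HIV-1 LTR-luciferase reporter line), 2×10^4 per well, grown overnight. Ligand preincubated with medium and wild-type or Nef-defective NL4-3 virus for 4 h before infection. Virus stocks were made by transfecting HEK 293T with proviral genomes and amplified in MT2 cells. Luciferase read on lysates after 48 h at 37°C. Values relative to DMSO-only infected control, n = 3, ±SEM.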

Data set [10] relates to Human immunodeficiency virus 1. Put plainly: Antiviral activity against Nef-deficient HIV 1 NL4-3 infected in human TZM-bl cells assessed as inhibition of viral replication at 3 to 6 uM after 48 hrs by luciferase reporter gene assay. It counts as functional, organism-based. Put shortly: as §3
A general note: In a reporter assay the amount or activity of a reporter protein is the signal.

The test system of data set [11] is Human immunodeficiency virus 1. Briefly: Inhibition of wild-type HIV 1 HXB2 LTR DNA assessed as reduction in promoter activity after 24 hrs by GFP reporter assay in the absence of Tat. Put shortly:
(§4)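 HEK 293T cells (2×10^5) transfected with LTR-EGFP plasmid, with or without Tat. Ligand (1.5–6.0 µM) added 4 h after transfection, then incubated overnight. Mean EGFP fluorescence measured by flow cytometry, 30000 events, gated on GFP+ cells with viable morphology. n = 3, mean ± s.d., Student's t-test.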

Data set [12] has as its system Human immunodeficiency virus 1. Briefly: Inhibition of wild-type HIV 1 HXB2 LTR DNA assessed as reduction in promoter activity after 24 hrs by GFP reporter assay in the presence of Tat. Put shortly:
as §4

Data set [13] concerns Human immunodeficiency virus 1. Briefly: Binding affinity to HIV 1 HXB2 G-tract mutant m5/m4 FL-LTR assessed as formation of LTR G-quadruplex by Taq polymerase stop assay. An outline of the steps:
(§5)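 Primer extension on wild-type or mutant full-length LTR templates in 100 mM K+ with 100 nM ligand. Labelled primer (72 nM) annealed to template (36 nM) in 10 mM lithium cacodylate, pH 7.4. Ligand/KCl incubation 20 min at room temperature, then Taq Gold extension at 47°C for 30 min. Products on 12% denaturing gel, phosphorimaging of stop sites.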

The subject of data set [14] is Human immunodeficiency virus 1. Briefly: Binding affinity to HIV 1 HXB2 G-tract mutant m2 FL-LTR assessed as formation of LTR-2 G-quadruplex by Taq polymerase stop assay. Put shortly: as §5
The test system of data set [15] is Human immunodeficiency virus 1. Put plainly: Binding affinity to HIV 1 HXB2 G-tract mutant m6' FL-LTR assessed as formation of LTR-2 and LTR-3 G-quadruplex by Taq polymerase stop assay. An outline of the steps:
as §5

The test system of data set [16] is Human immunodeficiency virus 1. Put plainly: Binding affinity to HIV 1 HXB2 G-tract mutant m1 FL-LTR assessed as effect on LTR G-quadruplex formation by Taq polymerase stop assay. Put shortly:
as §5

Data set [17] concerns Human immunodeficiency virus 1. Briefly: Binding affinity to HIV 1 HXB2 G-tract mutant m3' FL-LTR assessed as effect on LTR G-quadruplex formation by Taq polymerase stop assay. An outline of the steps: as §5
Data set [18] has as its system Human immunodeficiency virus 1. Briefly: Inhibition of wild-type HIV 1 HXB2 LTR DNA assessed as reduction in promoter activity at 6 uM after 24 hrs by GFP reporter assay in the presence of Tat. An outline of the steps:
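HEK 293T cells (2×10^5) transfected with pcLTR-EGFP, with Tat present. Ligand (1.5–6.0 µM) added 4 h after transfection and left overnight. Flow cytometry gated on GFP+ cells of viable morphology, 30000 events per sample; mean EGFP fluorescence read. n = 3, mean ± s.d., t-test.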

Data set [19] deals with Human immunodeficiency virus 1. Briefly: Binding affinity to HIV 1 HXB2 G-tract mutant m3'' FL-LTR assessed as effect on LTR G-quadruplex formation by Taq polymerase stop assay. An outline of the steps: as §5
Data set [20] has as its system Human immunodeficiency virus 1. Put plainly: Inhibition of HIV 1 HXB2 G-tract mutant m5 LTR DNA assessed as reduction in promoter activity at 1.5 to 6 uM after 24 hrs by luciferase assay. An outline of the steps:
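HEK 293T cells (5.5×10^4 per well) transfected with LTR-firefly luciferase vector plus HSV-TK Renilla control vector (200 ng each). Cells treated with ligand at 1.5–6.0 µM. Firefly signal normalized to Renilla and expressed relative to untreated control. n = 3, mean ± s.d., Student's t-test.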

The test system of data set [21] is Human immunodeficiency virus 1. Put plainly: Binding affinity to HIV 1 HXB2 G-tract mutant m3 FL-LTR assessed as formation of LTR-4 G-quadruplex by Taq polymerase stop assay. Put shortly:
as §5

A short description of data set [22]: Cytotoxicity against human TZM-bl cells at 0.1 to 6 uM after 48 hrs. It counts as cell-based. An outline of the steps: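 TZM-bl cells (2×10^4 per well) grown overnight, then exposed to compound in DMSO carrier at 37°C. Viability read after 48 h with Cell Titer Blue reagent.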
The test system of data set [23] is Human immunodeficiency virus 1. Briefly: Binding affinity to HIV 1 HXB2 G-tract mutant m6 FL-LTR DNA assessed as formation of LTR-2 G-quadruplex by Taq polymerase stop assay. An outline of the steps:
as §5

Data set [24] concerns Human immunodeficiency virus 1. Briefly: Inhibition of wild-type HIV 1 HXB2 LTR DNA assessed as reduction in promoter activity at 1.5 to 6 uM after 24 hrs by luciferase assay. Also noted: scale not given: the % may be the effect or the level left. An outline of the steps: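 HEK 293T cells (5.5×10^4 per well) co-transfected with LTR-driven firefly luciferase (pGL4.10Luc2/LTR) and TK-promoter Renilla luciferase (pGL4.74), 200 ng each. Treated with ligand at 1.5–6.0 µM. Firefly signal normalized to Renilla. n = 3, mean ± s.d., Student's t-test.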

By ΔTm is commonly meant the shift of the melting midpoint relative to a reference. On to `C[n+]1ccc(-c2c3nc(c(-c4cc[n+](C)cc4)c4ccc([nH]4)c(-c4cc[n+](C)cc4)c4ccc([nH]4)c(-c4cc[n+](C)cc4)c4nc2C=C4)C=C3)cc1`, for which, in data set [1], the result was inactive. Also, in [2], the outcome was Active. The shift in melting temperature (ΔTm) is 33.4 °C in [3]; 12.4 °C in data set [4]; 43.9 °C in [5]; 38 °C in data set [6]; 22.9 °C in data set [7]; 4.5 °C in data set [8].

The term inhibition denotes the percentage by which the read-out fell short of the control. On to `C[n+]1ccccc1-c1c2nc(c(-c3cccc[n+]3C)c3ccc([nH]3)c(-c3cccc[n+]3C)c3ccc([nH]3)c(-c3cccc[n+]3C)c3nc1C=C3)C=C2`, for which the inhibition entry in data set [9], in data set [10], in data set [11] and in data set [12] was “inactive” throughout.

Consider `CN(C)c1ccc(Nc2c3ccc(NC(=O)CCN4CCCC4)cc3nc3cc(NC(=O)CCN4CCCC4)ccc23)cc1`, for which the outcome in data set [1], in [13], in data set [14], in data set [16], in [17] and in data set [19] was inactive. Besides, the result in data set [20] was inactive. The outcome in data set [2], in data set [15], in [21] and in data set [23] was Active. The ΔTm was 39.9 °C in [3]; 17.6 °C in data set [4]; 54 °C in data set [5]; 42.3 °C in [6]; 12.9 °C in data set [7]; 5.6 °C in data set [8]. In addition, the inhibition result in data set [9] and in data set [10] was “Active” in each case. The figures for the inhibition in data set [11] (concentration not given here), in [18] and in data set [12] were 30%, 50% and “Dose-dependent effect”, respectively. In addition, the Activity entry in data set [22] was “Non-toxic”; in [24], 70%.

Consider `O=C1c2ccc3c4ccc5c6c(ccc(c7ccc(c2c37)C(=O)N1CCN1CCCCC1)c64)C(=O)N(CCN1CCCCC1)C5=O`, for which the ΔTm in data set [3] was determined as 31.1 °C; in [4], 13.8 °C; in data set [5], 55.8 °C; in data set [6], 16.4 °C; in data set [7], 15 °C; in [8] it was 8.8 °C.
